This is a sample that favours compounds with a hit; in the whole collection about 3.6% have one here.
HCV NS3 hel inh = inhibitors of HCV NS3 helicase, primary screen, biochemical, Cy5 molecular beacon fluorescence | Hepatitis C virus NS3 helicase | NS3 helicase DNA unwinding | inhibition, % at 10.9 µM | 290,000 compounds, 0.56% hits | AID 1800, 2009;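 active = inhibition above the mean of all tested compounds plus 3 SD, set per campaign, cut at about 35% in these data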
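System: HCV NS3 helicase fragment; control set: DMSO and thioflavine S; technique: Cy5 fluorescence at 0 and 60 min, beacon hairpin quenching; reagent: beacon DNA duplex substrate plus ATP; replicates: singlicate; schedule: 1 h reaction at 25 °C, ATP-initiated; medium: MOPS buffer pH 6.5 with MgCl2, DTT, Tween20, BSA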
ZTA counter = blocks Epstein-Barr virus ZTA, an EBNA-1 counter-screen | P03206 | ZTA-DNA binding, fluorescence polarization | inhibition, % at 11 µM | 320,000 compounds, 0.15% hits | AID 2234; in the data active = inhibition above about 33%
Target sequence (P03206 whole entry, looked up): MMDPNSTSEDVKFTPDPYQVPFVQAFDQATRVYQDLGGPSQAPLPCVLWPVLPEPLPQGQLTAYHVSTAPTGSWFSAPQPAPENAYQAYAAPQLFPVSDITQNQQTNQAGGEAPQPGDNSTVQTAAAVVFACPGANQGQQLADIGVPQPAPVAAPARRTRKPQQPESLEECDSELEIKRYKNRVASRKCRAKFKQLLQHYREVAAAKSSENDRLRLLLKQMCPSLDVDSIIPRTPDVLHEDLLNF
EBNA-1 inh = EBNA-1 DNA-binding inhibitors, primary screen, biochemical, fluorescence polarization; inhibition, % at 14.8 µM; 300,000 compounds, 0.34% hits; in the data active = inhibition above about 28%
FGF22 binding = binders of human FGF22 protein, primary screen, FGF22 synaptogenesis inhibitor project, biophysical, thermal shift, single point. Fibroblast growth factor 22 (Homo sapiens), Q9HCT0. activity (Tm shift, normalised), % at 9.99 µM. recombinant FGF22 thermal shift, SYPRO orange fluorescence; percent of sucrose octasulfate shift, DMSO zero. 340,000 compounds, 1.5% hits. AID 651658, 2012;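 active = mean Tm shift, scaled 0 neutral to 100 positive control, at about 1.3% or above, every replicate too, limit read from the data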
Target sequence (Q9HCT0 whole entry, looked up): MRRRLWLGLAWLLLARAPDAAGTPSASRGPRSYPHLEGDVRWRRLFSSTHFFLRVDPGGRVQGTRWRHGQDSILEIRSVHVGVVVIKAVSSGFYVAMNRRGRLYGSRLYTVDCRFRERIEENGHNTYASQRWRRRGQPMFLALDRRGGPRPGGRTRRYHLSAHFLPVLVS
NR3A LBD binder = binders of NR3A ligand-binding domain, primary screen, biophysical, differential scanning fluorimetry, uHTS | 340,000 compounds, 2.5% hits | Tm shift relative to glycine control, % at 25 µM | NR3A LBD differential scanning fluorimetry, Tm shift; 0% = protein alone, 100% = glycine-bound protein | Glutamate receptor ionotropic, NMDA 3A (GRIN3A) ligand-binding domain;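 active = melting temperature shift of at least 10% of the positive control shift, at one fixed dose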
DNA FID counter-1 = compounds displacing fluorescent DNA intercalator, primary screen, artefact control for HCV NS3 helicase inhibitor project, biochemical, FID fluorescence; DNA fluorescent intercalator displacement; inhibition, % at 7.9 µM; 290,000 compounds, 0.17% hits;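 also: higher means more ethidium bromide displaced from hairpin DNA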
NS3 hel confirm = HCV NS3 helicase inhibitors, retest, confirmation, biochemical, Cy5 molecular beacon fluorescence, triplicate | shares compounds with HCV NS3 hel inh | NS3 helicase DNA unwinding | inhibition, % at 10.9 µM | 1,600 compounds, 31% hits | AID 1943, 2009;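 active = inhibition above the mean of all tested compounds plus 3 SD, cutoff set per campaign, cut at about 36% in these data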
DNA FID counter-2 = compounds displacing fluorescent DNA intercalator, artefact control for HCV NS3 helicase inhibitor project, biochemical, FID fluorescence, triplicate; 1,600 compounds, 4% hits; AID 1945, 2009; inhibition, % at 7.9 µM; DNA fluorescent intercalator displacement; shares compounds with HCV NS3 hel inh;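 also: higher means more displacement of ethidium bromide from the DNA hairpin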
A number is an active result; - = inactive; . = no result given; + = active, no number. Rule as the data show it, unless noted: active = inhibition above about 37%; inactive = the rest.

SMILES | HCV NS3 hel inh | ZTA counter | EBNA-1 inh | FGF22 binding | NR3A LBD binder | DNA FID counter-1 | NS3 hel confirm | DNA FID counter-2
Cc1ccc(Nc2cc(C)nn2-c2nc(C)cc(=O)[nH]2)cc1 | 39 | - | - | . | - | - | - | -
CCOc1cc(/C=C2/C(=O)ON=C2C)ccc1OCc1ccccc1F | - | - | - | - | - | - | . | .
Nc1ccccc1-c1ccc(Cl)cc1 | . | . | . | - | - | . | . | .
COc1ccc(NC(=O)Nc2ccc3c(c2)C(=O)N([C@@H](C)CO)C[C@@H](C)[C@@H](CN(C)C(=O)CCCN(C)C)OCCCC[C@H](C)O3)cc1 | . | . | . | - | . | . | . | .
O=C(C[C@@H]1CC[C@@H]2[C@H](COC[C@@H](O)CN2C(=O)c2ccccc2F)O1)NCc1ccccc1 | . | . | . | - | . | . | . | .
COc1cccc(S(=O)(=O)N[C@H]2CC[C@H](CCn3cc(-c4ccccc4)nn3)O[C@H]2CO)c1 | . | . | . | - | . | . | . | .
Nc1nc(N)c2cc(Sc3ccc(Cl)cc3)ccc2n1 | . | . | . | - | . | . | . | .
C[C@@H]1CN([C@@H](C)CO)C(=O)c2ccccc2-c2ccccc2CO[C@@H]1CN(C)S(=O)(=O)c1ccccc1 | . | . | . | - | . | . | . | .
CO[C@H]1CN(C)C(=O)c2ccc(NC(=O)c3cccc(Oc4ccccc4)c3)cc2OC[C@H](C)NC[C@@H]1C | . | . | . | - | . | . | . | .
O=C1/C(=C/c2cccc(F)c2)SC(=S)N1NS(=O)(=O)c1ccccc1 | 36.8 | - | - | - | . | - | 69.7 | -
C[C@@H]1CN([C@H](C)CO)C(=O)c2cccc(NC(=O)c3cnccn3)c2O[C@H]1CN(C)Cc1ccc2c(c1)OCO2 | . | . | . | - | . | . | . | .
CC(=O)C1=C(O)C(=O)N(CC(=O)O)C1c1ccccc1Cl (configuration not stated) | - | - | - | . | - | - | . | .
COc1cc(/C=C2/SC(=S)N(Cc3ccccc3)C2=O)ccc1OCC(=O)O | 37 | - | - | - | - | - | - | -
O=c1c2cc(Br)ccc2nc(-c2ccc(Cl)cc2)n1O | 36.6 | - | - | - | . | - | 40.2 | -
NC(=O)c1ccc2c(=O)c(O)c(-c3cc(Cl)c(N)c(Cl)c3)[nH]c2c1 | 38.5 | - | - | - | - | - | - | -
O=C1c2ccccc2NC2(CCCCC2)N1N=C1CCCCC1 | 49.0 | - | - | - | - | - | - | -
CC(NC(=O)CSc1n[nH]c(N)n1)c1ccccc1 (configuration not stated) | - | - | - | - | - | - | . | .
O=C(NCC[C@H]1CC[C@@H](NS(=O)(=O)c2cccc(F)c2)[C@@H](CO)O1)C1CC1 | . | . | . | - | . | . | . | .
CCc1nc(OCc2ccco2)c2sc3nc4c(cc3c2n1)COC(C)(C)C4 | 47.9 | - | - | . | - | - | - | -
O=C(O)CCN1C(=O)/C(=C\c2ccc(OCc3ccccc3)c(OCc3ccccc3)c2)SC1=S | - | - | - | - | - | - | . | .
O=C(O)CN1C(=O)/C(=C\c2ccccc2OCc2ccc(Cl)cc2Cl)SC1=S | 47 | - | - | - | - | - | 66 | -
Cc1noc(C)c1S(=O)(=O)N(CC(=O)NCc1ccccc1)c1ccc(C(C)C)cc1 | - | - | - | - | - | - | . | .
Cc1[nH]c2ccccc2c1/C=C/c1nc2ccccc2c(=O)n1-c1cccc([N+](=O)[O-])c1 | - | - | - | . | - | - | . | .
COc1ccc(NS(=O)(=O)c2cccc(C(=O)NNC(=O)NCCCl)c2)cc1 | 68.6 | - | - | - | - | - | - | -
COCC(=O)Nc1ccc2c(c1)OC[C@H](C)N(CCc1ccccc1)C[C@@H](C)[C@@H](OC)CN(C)C2=O | . | . | . | - | . | . | . | .
SMILES | HCV NS3 hel inh | ZTA counter | EBNA-1 inh | FGF22 binding | NR3A LBD binder | DNA FID counter-1 | NS3 hel confirm | DNA FID counter-2
COc1ccc2nc(NC(=O)c3ccc([N+](=O)[O-])o3)sc2c1 | 64.0 | - | - | - | - | - | - | -
C[C@@H]1CN([C@@H](C)CO)C(=O)c2cccc(NC(=O)C3CC3)c2O[C@H]1CN(C)C | . | . | . | - | . | . | . | .
C/C=C/c1cnc2c(c1)C(=O)N([C@@H](C)CO)C[C@@H](C)[C@H](CN(C)C(=O)Cc1ccccc1)O2 | . | . | . | - | . | . | . | .
C[C@@H]1CCCCO[C@H](CN(C)C(=O)Nc2ccc(F)cc2)[C@@H](C)CN([C@@H](C)CO)C(=O)c2cc(NS(=O)(=O)c3ccc(F)cc3)ccc2O1 | . | . | . | - | . | . | . | .
Cc1nnc(-c2ccco2)c2cn(-c3cccc(Br)c3)nc12 | 39 | - | - | - | - | - | - | -
CCN(CC)c1ccc2nc3c4ccccc4c(=O)cc-3oc2c1 | 71.3 | . | . | - | - | - | 101.5 | -
Cc1ccc(S(=O)(=O)NN2C(=O)/C(=C/c3cccn3C)SC2=S)cc1 | 49.6 | - | - | . | . | - | 59.9 | -
CSCCC(NC(=O)c1cccc(C)c1)C(=O)Nc1sccc1C(N)=O (configuration not stated) | 41 | - | - | - | - | - | - | -
O=C(O)CN1C(=O)/C(=C\c2cc(Br)ccc2OCc2ccc([N+](=O)[O-])cc2)SC1=S | 56 | - | - | . | - | - | 66 | 56
Cn1cc(C=C2C(=O)CC(C)(C)CC2=O)c2ccccc21 | 37.6 | - | - | - | - | - | - | -
Cc1cc(NS(=O)(=O)c2ccc(NC(=O)CCc3ccccc3)cc2)no1 | 41 | - | - | . | - | - | - | -
COc1ccccc1COc1ccc2c(C)c(CC(=O)O)c(=O)oc2c1C | 48 | - | - | - | - | - | - | -
Nc1nc(SCC(=O)Nc2ccc([N+](=O)[O-])cc2Br)n[nH]1 | - | - | - | . | - | - | . | .
CCc1nnc(NC(=O)c2cc(-c3ccco3)nc3ccccc23)s1 | 37.6 | - | - | - | - | - | - | -
COc1ccc2c3c(n(C)c2c1)[C@H](CO)N(CC1CC1)CC31CCN(C(=O)Nc2c(C)noc2C)CC1 | . | . | . | - | . | . | . | .
CCCCOC(=O)Nc1ccc(S(=O)(=O)Nc2nc(C)cc(C)n2)cc1 | - | - | - | - | - | - | . | .
C[C@@H]1CN([C@@H](C)CO)C(=O)c2cc(NC(=O)Nc3ccc(F)cc3)ccc2O[C@H]1CN(C)C | . | . | . | - | . | . | . | .
C[C@H](CO)N1C[C@H](C)[C@H](CN(C)Cc2ccc3c(c2)OCO3)OCCCC[C@H](C)Oc2ccc(NC(=O)Cc3ccccc3)cc2C1=O | . | . | . | - | . | . | . | .

High-throughput results: PubChem, several laboratories
